Assay results from different studies.
Compare with care: the assays were run in different laboratories.
Target: 3-phosphoinositide-dependent protein kinase 1 (PDPK1, Homo sapiens, UniProt O15530)
Mode: inhibitor

SMILES | assay | setting | inhibition [%]
COc1cc(C[C@H]2C(=O)OC[C@@H]2Cc2ccc(OC)c(OC)c2)ccc1O | enzyme activity, ADP detection | 100 µM | 18.6
CCCS(=O)(=O)Nc1ccc(F)c(C(=O)c2c[nH]c3ncc(-c4ccc(Cl)cc4)cc23)c1F | enzyme activity | 1 µM | < 10
CN1CC(Oc2cnc(C#N)cc2-c2ccn3nc(NC(=O)C4CC4)cc3c2)C1 | enzyme activity | 1 µM | 12
CC(C)COc1cccc(Cl)c1-c1cc2cnc(N)nc2nc1N1C[C@@H]2[C@@H](N)[C@@H]2C1 | enzyme activity, FRET | 25 µM | 0
CN(C)C1CCN(CC#Cc2nn(C3CCCC3)c3nc(NCc4ccccc4)ncc23)C1 (stereo not drawn) | enzyme activity, FRET | 0.1 µM | 0
CC/C(=N\NC(=O)NCc1cccc(O)c1)c1ccc(O)c(C)c1O | enzyme activity | 0.1 µM | -1.2
CNC(=O)c1cc(Oc2ccc(NC(=O)Nc3ccc(Cl)c(C(F)(F)F)c3)cc2)ccn1 | enzyme activity | 0.3 µM | -2
CS(=O)(=O)Nc1cccc(-c2csc(NC(=O)CSc3nc4nccnc4c(=O)n3CCc3ccccc3)n2)c1 | enzyme activity | 10 µM | 7
COc1cc2ncnc(Nc3ccc(Oc4ccccc4)c(C)c3C)c2cc1OC | enzyme activity | 1 µM | -2
c1ccc(CNc2nc(N3CCOc4ccccc43)nc3c2CCCC3)cc1 | target engagement in cells, chemoproteomics | 20 mM | -11.8
CN(c1ncccc1CNc1nc(Nc2ccc3c(c2)CC(=O)N3)ncc1C(F)(F)F)S(C)(=O)=O | enzyme activity | 1 µM | 36
Cc1ccc(Nc2nccc(N(C)c3ccc4c(C)n(C)nc4c3)n2)cc1S(N)(=O)=O | enzyme activity | 0.3 µM | 5
